Test results from ChEMBL document CHEMBL3352173, “Optimization of pyrrolamide topoisomerase II inhibitors toward identification of an antibacterial clinical candidate (AZD5099)” (J Med Chem, 2014).
Converted amounts (≈) assume the structure as drawn.

Tests used:
Haemophilus influenzae = test: Antimicrobial activity against Haemophilus influenzae by broth microdilution/CLSI method; assay type: functional; settings: Haemophilus influenzae; read-out: MIC
DNA gyrase subunit B = DNA gyrase subunit B (Staphylococcus aureus, UniProt P0A0K8); test: Inhibition of ATPase activity of Staphylococcus aureus GyrB
Chain of DNA gyrase subunit B (P0A0K8 whole entry): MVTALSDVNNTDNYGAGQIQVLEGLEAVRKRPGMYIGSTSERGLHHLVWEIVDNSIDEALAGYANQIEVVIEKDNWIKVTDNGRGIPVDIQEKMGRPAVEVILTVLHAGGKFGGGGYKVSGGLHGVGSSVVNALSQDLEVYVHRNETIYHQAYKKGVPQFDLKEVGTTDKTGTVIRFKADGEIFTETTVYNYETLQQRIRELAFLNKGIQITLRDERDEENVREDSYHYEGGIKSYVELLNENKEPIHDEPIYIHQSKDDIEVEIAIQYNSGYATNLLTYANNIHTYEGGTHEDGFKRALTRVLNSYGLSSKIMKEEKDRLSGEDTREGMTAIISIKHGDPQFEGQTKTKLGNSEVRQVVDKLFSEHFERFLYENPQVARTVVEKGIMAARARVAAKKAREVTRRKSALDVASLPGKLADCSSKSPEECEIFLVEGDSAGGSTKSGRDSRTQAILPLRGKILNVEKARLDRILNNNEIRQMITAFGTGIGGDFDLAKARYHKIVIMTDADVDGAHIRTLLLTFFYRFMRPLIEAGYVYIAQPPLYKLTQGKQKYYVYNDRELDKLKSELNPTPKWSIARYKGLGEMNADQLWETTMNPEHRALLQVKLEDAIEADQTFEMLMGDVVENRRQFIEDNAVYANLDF
Method in brief: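 IC50 was determined against S. aureus GyrB in the routine screening assay. The enzyme concentration limits resolution below 10 nM.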

Streptococcus pneumoniae = test: Antibacterial activity against Streptococcus pneumoniae by broth microdilution/CLSI method; assay type: functional; settings: Streptococcus pneumoniae; read-out: MIC
Streptococcus pyogenes = test: Antimicrobial activity against Streptococcus pyogenes by broth microdilution/CLSI method; assay type: functional
Staphylococcus aureus [1] = test: Antimicrobial activity against methicillin-sensitive Staphylococcus aureus by broth microdilution/CLSI method; assay type: functional; settings: Staphylococcus aureus; read-out: MIC
Staphylococcus aureus [2] = test: Antimicrobial activity against methicillin, quinolone-resistant Staphylococcus aureus by broth microdilution/CLSI method; assay type: functional; settings: Staphylococcus aureus; read-out: MIC
Moraxella catarrhalis = test: Antimicrobial activity against Moraxella catarrhalis by broth microdilution/CLSI method; assay type: functional; settings: Moraxella catarrhalis; read-out: MIC
Escherichia coli [3] = test: Antimicrobial activity against wild-type Escherichia coli Eco523 by broth microdilution/CLSI method; assay type: functional; settings: Escherichia coli, Eco523; read-out: MIC
Escherichia coli [4] = test: Antimicrobial activity against Escherichia coli tolC- by broth microdilution/CLSI method; assay type: functional; settings: Escherichia coli; read-out: MIC
[5] = Octanol-phosphate buffer distribution coefficient, log D of the compound at pH 7.4 by shake flask method; assay type: physicochemical
[6] = Percentage unbound in human plasma; assay type: ADME, cell-free
[7] = Solubility of the compound; assay type: physicochemical
[8] = Ratio of MIC for methicillin, quinolone-resistant Staphylococcus aureus to fraction unbound in human plasma; assay type: ADME

Row | SMILES | MIC (Haemophilus influenzae) [µg/mL] | IC50 (DNA gyrase subunit B) [µM] | MIC (Streptococcus pneumoniae) [µg/mL] | MIC (Streptococcus pyogenes) [µg/mL] | MIC (Staphylococcus aureus [1]) [µg/mL] | MIC (Staphylococcus aureus [2]) [µg/mL] | MIC (Moraxella catarrhalis) [µg/mL] | MIC (Escherichia coli [3]) [µg/mL] | MIC (Escherichia coli [4]) [µg/mL] | logD [5] | fraction unbound [6] | solubility [7] [µM] | Ratio [8]
1 | CO[C@H]1CN(c2nc(-c3cncnc3)c(C(=O)O)s2)CC[C@H]1NC(=O)c1[nH]c(C)c(Cl)c1Cl | 1.6 (≈ 3.13 µM) | < 0.01 | < 0.1 | 0.4 (≈ 0.782 µM) | 3.2 (≈ 6.26 µM) | 3.2 (≈ 6.26 µM) | 0.4 (≈ 0.782 µM) | > 100 | 0.8 (≈ 1.56 µM) | 0.35 | 0.011 | 260 (≈ 133 µg/mL) | 290
2 | CNC(=O)c1sc(N2CC[C@@H](NC(=O)c3[nH]c(C)c(Cl)c3Cl)[C@@H](OC)C2)nc1C(=O)O | – | < 0.01 | > 32 | – | – | 2 (≈ 4.08 µM) | – | > 64 | 2 (≈ 4.08 µM) | – | < 0.01 | > 1000 | > 200
3 | CO[C@H]1CN(c2nc(-c3cncc(NCCN4CCN(C)CC4)n3)c(C(=O)O)s2)CC[C@H]1NC(=O)c1[nH]c(C)c(Cl)c1Cl | 1 (≈ 1.53 µM) | 0.0012 | 0.011 (≈ 0.0169 µM) | 0.031 (≈ 0.0475 µM) | 0.25 (≈ 0.383 µM) | 0.58 (≈ 0.889 µM) | – | 46 (≈ 70.5 µM) | 0.51 (≈ 0.781 µM) | 2 | 0.027 | 36 (≈ 23.5 µg/mL) | 21
4 | CO[C@H]1CN(c2nc(C(=O)NN3CCOCC3)c(C(=O)O)s2)CC[C@H]1NC(=O)c1[nH]c(C)c(Cl)c1Cl | 1.4 (≈ 2.49 µM) | < 0.01 | 0.25 (≈ 0.445 µM) | 0.25 (≈ 0.445 µM) | 2 (≈ 3.56 µM) | 4 (≈ 7.12 µM) | 0.35 (≈ 0.623 µM) | > 64 | 1 (≈ 1.78 µM) | -0.15 | 0.071 | > 1000 | 56
5 | COCc1nc(N2CC[C@@H](NC(=O)c3[nH]c(C)c(Cl)c3Cl)[C@@H](OC)C2)sc1C(=O)O | 0.35 (≈ 0.733 µM) | < 0.01 | 0.12 (≈ 0.251 µM) | – | 0.5 (≈ 1.05 µM) | 1 (≈ 2.09 µM) | 0.063 (≈ 0.132 µM) | > 8 | 0.5 (≈ 1.05 µM) | 0.44 | 0.034 | > 1000 | 29
6 | CO[C@H]1CN(c2nc(-c3nccn3C)c(C(=O)O)s2)CC[C@H]1NC(=O)c1[nH]c(C)c(Cl)c1Cl | 0.25 (≈ 0.487 µM) | < 0.01 | < 0.06 | < 0.06 | < 0.06 | – | < 0.06 | 8 (≈ 15.6 µM) | < 0.06 | > 3 | 0.011 | 12 (≈ 6.16 µg/mL) | 5.2
7 | CO[C@H]1CN(c2nc(C(=O)N(C)C)c(C(=O)O)s2)CC[C@H]1NC(=O)c1[nH]c(C)c(Cl)c1Cl (racemic) | 8 (≈ 15.9 µM) | < 0.01 | 4 (≈ 7.93 µM) | – | 8 (≈ 15.9 µM) | > 8 | 2 (≈ 3.97 µM) | > 8 | 2 (≈ 3.97 µM) | -1 | 0.13 | > 1000 | > 62
8 | CO[C@H]1CN(c2nc(-c3csc(N)n3)c(C(=O)O)s2)CC[C@H]1NC(=O)c1[nH]c(C)c(Cl)c1Cl | 0.5 (≈ 0.941 µM) | < 0.0098 | < 0.06 | < 0.06 | < 0.06 | – | < 0.06 | 4 (≈ 7.53 µM) | < 0.06 | 3 | < 0.01 | < 1 | < 6.3
9 | CO[C@H]1CN(c2nc(-c3ccccn3)c(C(=O)O)s2)CC[C@H]1NC(=O)c1[nH]c(C)c(Cl)c1Cl | 0.5 (≈ 0.98 µM) | < 0.0098 | < 0.06 | < 0.06 | < 0.06 | – | < 0.06 | 8 (≈ 15.7 µM) | 0.13 (≈ 0.255 µM) | > 2.5 | 0.003 | < 1 | < 21
10 | CO[C@H]1CN(c2nc(-c3nccs3)c(C(=O)O)s2)CC[C@H]1NC(=O)c1[nH]c(C)c(Cl)c1Cl | 0.13 (≈ 0.252 µM) | < 0.0098 | < 0.06 | < 0.06 | < 0.06 | – | < 0.06 | 8 (≈ 15.5 µM) | 0.13 (≈ 0.252 µM) | 3.6 | < 0.01 | 16 (≈ 8.26 µg/mL) | < 6.3
11 | CO[C@H]1CN(c2nc(C(=O)N3CCOCC3)c(C(=O)O)s2)CC[C@H]1NC(=O)c1[nH]c(C)c(Cl)c1Cl (racemic) | 8 (≈ 14.6 µM) | < 0.01 | 2 (≈ 3.66 µM) | – | 8 (≈ 14.6 µM) | > 8 | 2 (≈ 3.66 µM) | > 8 | 4 (≈ 7.32 µM) | -0.99 | 0.14 | 200 (≈ 109 µg/mL) | > 57
12 | CO[C@H]1CN(c2nc(C(=O)NCCN3CCCC3=O)c(C(=O)O)s2)CC[C@H]1NC(=O)c1[nH]c(C)c(Cl)c1Cl | 0.5 (≈ 0.851 µM) | < 0.01 | < 0.06 | < 0.06 | 0.35 (≈ 0.596 µM) | 1.4 (≈ 2.38 µM) | < 0.063 | 64 (≈ 109 µM) | 0.71 (≈ 1.21 µM) | – | 0.076 | 870 (≈ 511 µg/mL) | 18
